Measured values published in ChEMBL document CHEMBL2150901, “Synthesis and biological activity of tricyclic cycloalkylimidazo-, pyrimido- and diazepinopurinediones” (Eur J Med Chem, 2011).
Calls of active or inactive are those of the source. The rule behind the calls is not given here.

Legend:
[1] = tested on: Mus musculus; experiment: Anticonvulsant activity in F1 albino mouse assessed as protection against maximal electroshock-induced seizures at 300 mg/kg, ip after 0.25 hrs; format: functional, organism-based; design: dose 300 mg/kg
Outline: (§1)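 Male albino F-1 mice (18–25 g), groups of 1–5 (rotorod 2–8). Compound given ip as a suspension in 0.5% methylcellulose at 30, 100 and 300 mg/kg. Seizures by maximal electroshock or subcutaneous pentylenetetrazole; neurotoxicity by rotorod. Read at 0.5 and 4 h, with some at 0.25, 1 and 2 h. Value is the minimum active dose, with protected (or toxic)/tested animals.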

[2] = tested on: Mus musculus; experiment: Anticonvulsant activity in F1 albino mouse assessed as protection against maximal electroshock-induced seizures at 300 mg/kg, ip after 0.5 hrs; format: functional, organism-based; design: dose 300 mg/kg; outline: as §1
[3] = tested on: Mus musculus; experiment: Anticonvulsant activity in F1 albino mouse assessed as protection against maximal electroshock-induced seizures at 300 mg/kg, ip after 1 hr; format: functional, organism-based; design: dose 300 mg/kg; outline: as §1
[4] = tested on: Mus musculus; experiment: Anticonvulsant activity in F1 albino mouse assessed as protection against maximal electroshock-induced seizures at 300 mg/kg, ip after 4 hrs; format: functional, organism-based; design: dose 300 mg/kg; outline: as §1
[5] = tested on: Mus musculus; experiment: Anticonvulsant activity in F1 albino mouse assessed as protection against subcutaneous pentylenetetrazole-induced seizures at 300 mg/kg, ip after 0.25 hrs; format: functional, organism-based; design: dose 300 mg/kg; outline: as §1
[6] = tested on: Mus musculus; experiment: Anticonvulsant activity in F1 albino mouse assessed as protection against subcutaneous pentylenetetrazole-induced seizures at 300 mg/kg, ip after 0.5 hrs; format: functional, organism-based; design: dose 300 mg/kg; outline: as §1
[7] = tested on: Mus musculus; experiment: Anticonvulsant activity in F1 albino mouse assessed as protection against subcutaneous pentylenetetrazole-induced seizures at 300 mg/kg, ip after 1 hr; format: functional, organism-based; design: dose 300 mg/kg; outline: as §1
[8] = tested on: Mus musculus; experiment: Anticonvulsant activity in F1 albino mouse assessed as protection against subcutaneous pentylenetetrazole-induced seizures at 300 mg/kg, ip after 4 hrs; format: functional, organism-based; design: dose 300 mg/kg; outline: as §1
[9] = tested on: Mus musculus; experiment: Neurotoxicity in F1 albino mouse assessed as minimal motor impairment at 300 mg/kg, ip after 0.25 hrs by rotorod test; format: toxicity, organism-based; design: dose 300 mg/kg, route intraperitoneal; settings: in vivo; outline: as §1
[10] = tested on: Mus musculus; experiment: Neurotoxicity in F1 albino mouse assessed as minimal motor impairment at 300 mg/kg, ip after 0.5 hrs by rotorod test; format: toxicity, organism-based; design: dose 300 mg/kg, route intraperitoneal; settings: in vivo; outline: as §1
[11] = tested on: Mus musculus; experiment: Neurotoxicity in F1 albino mouse assessed as minimal motor impairment at 300 mg/kg, ip after 1 hr by rotorod test; format: toxicity, organism-based; design: dose 300 mg/kg, route intraperitoneal; settings: in vivo; outline: as §1
[12] = tested on: Mus musculus; experiment: Neurotoxicity in F1 albino mouse assessed as minimal motor impairment at 300 mg/kg, ip after 4 hrs by rotorod test; format: toxicity, organism-based; design: dose 300 mg/kg, route intraperitoneal; settings: in vivo; outline: as §1
[13] = species on record: Rattus norvegicus; experiment: Selectivity ratio of Ki for adenosine A1 receptor in rat brain cortical membrane to Ki for adenosine A2A receptor in rat brain striatal membrane; format: cell membranes
Outline: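 Ki ratios from radioligand competition binding. Rat A1 used brain cortical membranes and rat A2A used brain striatal membranes. Human A1 and A2A used membranes of CHO cells expressing the receptors. A1 radioligand [³H]CCPA; A2A radioligand [³H]MSX-2. Potent compounds were tested at 6–7 concentrations spanning 3 orders of magnitude.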

[14] = molecular target: Adenosine receptor A2a (Rattus norvegicus, UniProt P30543); experiment: Displacement of [3H]MSX-2 from adenosine A2A receptor in rat brain striatal membrane; format: cell membranes
[15] = molecular target: T1, Adenosine receptor A1 (Rattus norvegicus) (UniProt P25099); experiment: Displacement of [3H]CCPA from adenosine A1 receptor in rat brain cortical membrane at 25 uM; format: cell membranes
T1 sequence (whole entry): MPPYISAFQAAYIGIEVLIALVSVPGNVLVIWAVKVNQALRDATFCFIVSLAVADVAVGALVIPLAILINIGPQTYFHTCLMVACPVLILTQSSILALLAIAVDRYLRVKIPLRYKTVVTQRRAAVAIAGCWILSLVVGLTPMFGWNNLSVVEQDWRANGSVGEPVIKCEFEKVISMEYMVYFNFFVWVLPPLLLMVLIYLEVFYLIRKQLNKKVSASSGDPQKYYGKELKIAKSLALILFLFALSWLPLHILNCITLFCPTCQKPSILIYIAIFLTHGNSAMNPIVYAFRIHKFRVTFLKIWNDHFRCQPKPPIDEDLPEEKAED

[16] = molecular target: T2, Adenosine receptor A1 (Rattus norvegicus, UniProt P25099); experiment: Displacement of [3H]CCPA from adenosine A1 receptor in rat brain cortical membrane; format: cell membranes
T2 sequence (P25099 whole entry): T1 sequence (whole entry)

Chain of Adenosine receptor A2a (P30543 whole entry): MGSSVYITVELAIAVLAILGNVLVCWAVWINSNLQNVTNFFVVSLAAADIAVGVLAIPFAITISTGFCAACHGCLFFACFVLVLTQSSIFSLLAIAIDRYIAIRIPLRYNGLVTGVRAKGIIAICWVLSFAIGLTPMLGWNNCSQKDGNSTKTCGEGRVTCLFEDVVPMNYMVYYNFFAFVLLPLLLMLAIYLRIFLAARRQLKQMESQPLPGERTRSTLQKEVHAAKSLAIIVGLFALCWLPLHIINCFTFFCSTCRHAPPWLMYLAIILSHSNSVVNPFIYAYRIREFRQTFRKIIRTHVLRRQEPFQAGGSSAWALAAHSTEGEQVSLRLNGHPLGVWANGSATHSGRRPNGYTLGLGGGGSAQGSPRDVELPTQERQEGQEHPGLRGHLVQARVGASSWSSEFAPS

CC1CCCCC1N1CCCn2c1nc1c2c(=O)n(C)c(=O)n1C (mixture of isomers)
Activity [1]: inactive | Activity [2]: inactive | Activity [3]: inactive | Activity [4]: inactive | Activity [5]: inactive | Activity [6]: inactive | Activity [7]: inactive | Activity [8]: inactive | Activity [9]: Non-toxic | Activity [10]: Non-toxic | Activity [11]: Non-toxic | Activity [12]: Non-toxic | Ratio Ki [13]: > 23 | Ki [14]: 1080 nM | inhibition [15]: 31% | Ki [16]: > 25000 nM

Cn1c(=O)c2c(nc3n2CCN3C2CCCC2)n(C)c1=O
Activity [1]: inactive | Activity [2]: inactive | Activity [3]: inactive | Activity [4]: inactive | Activity [5]: inactive | Activity [6]: Active | Activity [7]: inactive | Activity [8]: inactive | Activity [9]: Non-toxic | Activity [10]: Toxic | Activity [11]: Non-toxic | Activity [12]: Non-toxic | Ratio Ki [13]: 8 | Ki [14]: 3100 nM | inhibition [15]: 50% | Ki [16]: 25000 nM

C[C@H](C1CCCCC1)N1CCCn2c1nc1c2c(=O)n(C)c(=O)n1C
Activity [1]: inactive | Activity [2]: inactive | Activity [3]: inactive | Activity [4]: inactive | Activity [5]: inactive | Activity [6]: inactive | Activity [7]: inactive | Activity [8]: inactive | Activity [9]: Non-toxic | Activity [10]: Non-toxic | Activity [11]: Non-toxic | Activity [12]: Non-toxic | Ratio Ki [13]: 6 | Ki [14]: 1300 nM | Ki [16]: 7890 nM

Cn1c(=O)c2c(nc3n2CCCCN3C2CCCC2)n(C)c1=O
Activity [1]: inactive | Activity [2]: inactive | Activity [3]: inactive | Activity [4]: inactive | Activity [5]: inactive | Activity [6]: inactive | Activity [7]: inactive | Activity [8]: inactive | Activity [9]: Non-toxic | Activity [10]: Non-toxic | Activity [11]: Non-toxic | Activity [12]: Non-toxic | Ratio Ki [13]: 4 | Ki [14]: 1380 nM | Ki [16]: 5060 nM

Cn1c(=O)c2c(nc3n2CCN3CCC2=CCCCC2)n(C)c1=O
Activity [1]: inactive | Activity [2]: inactive | Activity [3]: inactive | Activity [4]: inactive | Activity [5]: inactive | Activity [6]: inactive | Activity [7]: inactive | Activity [8]: inactive | Activity [9]: Non-toxic | Activity [10]: Non-toxic | Activity [11]: Non-toxic | Activity [12]: Toxic | Ratio Ki [13]: 1 | Ki [14]: 2020 nM | Ki [16]: 2450 nM

Cn1c(=O)c2c(nc3n2CCN3CC2CCCCC2)n(C)c1=O
Activity [1]: inactive | Activity [2]: inactive | Activity [3]: inactive | Activity [4]: inactive | Activity [5]: inactive | Activity [6]: inactive | Activity [7]: inactive | Activity [8]: inactive | Activity [9]: Non-toxic | Activity [10]: Non-toxic | Activity [11]: Non-toxic | Activity [12]: Non-toxic | Ratio Ki [13]: > 13 | Ki [14]: 2000 nM | inhibition [15]: 41% | Ki [16]: ≥ 25000 nM

Cn1c(=O)c2c(nc3n2CCCCN3C2CCCCC2)n(C)c1=O
Activity [1]: inactive | Activity [2]: inactive | Activity [3]: inactive | Activity [4]: inactive | Activity [5]: inactive | Activity [6]: inactive | Activity [7]: inactive | Activity [8]: inactive | Activity [9]: Non-toxic | Activity [10]: Non-toxic | Activity [11]: Non-toxic | Activity [12]: Non-toxic | Ratio Ki [13]: 1 | Ki [14]: 2960 nM | Ki [16]: 2130 nM

CC1CCCCC1N1CCCCn2c1nc1c2c(=O)n(C)c(=O)n1C (mixture of isomers)
Activity [1]: inactive | Activity [2]: inactive | Activity [3]: inactive | Activity [4]: inactive | Activity [5]: inactive | Activity [6]: Active | Activity [7]: inactive | Activity [8]: inactive | Activity [9]: Non-toxic | Activity [10]: Non-toxic | Activity [11]: Non-toxic | Activity [12]: Non-toxic | Ratio Ki [13]: > 7 | Ki [14]: 3460 nM | inhibition [15]: 27% | Ki [16]: > 25000 nM

CC(C1CCCCC1)N1CCCn2c1nc1c2c(=O)n(C)c(=O)n1C (racemic)
Activity [1]: inactive | Activity [2]: inactive | Activity [3]: inactive | Activity [4]: inactive | Activity [5]: inactive | Activity [6]: inactive | Activity [7]: inactive | Activity [8]: inactive | Activity [9]: Non-toxic | Activity [10]: Non-toxic | Activity [11]: Non-toxic | Activity [12]: Non-toxic | Ratio Ki [13]: 6 | Ki [14]: 1240 nM | Ki [16]: 7580 nM

Cn1c(=O)c2c(nc3n2CCCN3C2CC2)n(C)c1=O
Activity [1]: inactive | Activity [2]: inactive | Activity [3]: inactive | Activity [4]: inactive | Activity [5]: inactive | Activity [6]: inactive | Activity [7]: inactive | Activity [8]: inactive | Activity [9]: Non-toxic | Activity [10]: Toxic | Activity [11]: Non-toxic | Activity [12]: Non-toxic | Ratio Ki [13]: 20 | Ki [14]: 1240 nM | inhibition [15]: 43% | Ki [16]: ≥ 25000 nM
